# Hits are enriched below; roughly 4% of the tested compounds scored in any of these assays.
# Cardio protect = myocardial damage modulation in H9c2 cells; H9c2 cardiomyocytes, H2O2 injury protection, ATPLite, 2 h; protection from H2O2 cell death, % at 20 µM; 360,000 compounds, 0.63% hits;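 active means compounds giving at least 50% protection of heart cells from peroxide-induced death in the single-dose screen, raw or plate-pattern-corrected value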;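 further: 0% = DMSO wells with peroxide and 100% = DMSO wells without peroxide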
# iPSC survival up = hiPSC single-cell survival enhancement; ATPlite luminescence; 100% = ROCK inhibitor wells, 0% = DMSO; 360,000 compounds, 0.044% hits; survival enhancement, % at 20 µM; in the data active means survival enhancement above about 18%;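 further: cells exposed to compounds for 16 hours before the ATP read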
# GRIN3A LBD mod = modulators (binders) of human NR3A ligand-binding domain; NR3A LBD differential scanning fluorimetry, Tm shift; 0% = protein alone, 100% = glycine-bound protein; Tm shift relative to glycine control, % at 25 µM; 340,000 compounds, 2.5% hits;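 active means melting temperature shift of at least 10% of the positive control shift, at one fixed dose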
# SENP1 inh = SENP1 (human) catalytic domain inhibition; Q9P0U3; recombinant SENP1 catalytic domain, CyPet-SUMO1-YPet FRET cleavage; inhibition, % at 10 µM; 360,000 compounds, 0.21% hits; AID 624204;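 active means inhibition at least 30% at 10 µM, raw YFP signal under a set limit, fluorescence ratio 0.5 to 1.5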;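 further: 0% = enzyme with DMSO and 100% = no enzyme wells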
#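 Material: hSENP1 catalytic domain, recombinant; medium: Tris pH 8 with BME, BSA, NP40 and catalase; compound: single concentration of 10 µM compound, 0.5% DMSO final; technique: FRET read of cyan and yellow fluorescence; timing: 50 min enzyme reaction, room temperature, light-protected; reagent: SFCypet-SUMO1-SFYpet substrate at 25 nM; control set: no-enzyme low, enzyme-DMSO high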
# Arr AP2 block = blocks beta-arrestin peptide binding to AP2 adaptin. FITC-arrestin peptide / GST-AP2 beads, flow cytometry; AP2 beta2 appendage carries R879A mutation. inhibition, % at 10 µM. 340,000 compounds, 0.31% hits. AID 504490;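 active means inhibition above a set limit, near 3 SD of compounds lacking own fluorescence, cut at about 54% in these data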;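 further: plate controls were DMSO wells for no effect and 5 µM unlabelled arrestin peptide for full effect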
#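 Material – AP2 appendage R879A on GSH beads · Buffer or medium – PBS with 0.05% Tween 20 and 0.1% BSA · Probe or stimulus – fluorescein-tagged arrestin peptide at 50 nM final · Incubation – compound with beads 12 min RT, then probe 1 h RT · Detection – high-throughput flow cytometry of beads, ex 488, em 535 nm · Evaluation – percent response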
# FAS TE block = FAS thioesterase (human) inhibition; 360,000 compounds, 0.67% hits; inhibition, % at 15 µM; AID 602261; recombinant FAS-TE, OMFH fluorogenic substrate, fluorescence endpoint; P49327;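 active means compounds whose normalised, plate-corrected inhibition of enzyme fluorescence in the single-dose primary screen is 50% or more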;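 further: 0% = DMSO with enzyme and 100% = substrate without enzyme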
# Active calls of the source: *; . = no result shown.
SMILES,Cardio protect,iPSC survival up,GRIN3A LBD mod,SENP1 inh,Arr AP2 block,FAS TE block
CCCCNC(=O)C1(C)CCCCN1Cc1ccccc1-c1ccccc1 (stereo not drawn),-20,3,.,1,.,23
N#CC(c1nc2ccccc2nc1N1CCCC1)S(=O)(=O)c1cccs1 (stereo not drawn),59*,0,-1,-22,3,-8
CCOC(=O)c1c(NC(=O)C2C3C=CC(CC3)C2C(=O)O)sc(C)c1CC (stereo not drawn),5,0,0,2,36,-7
N#CCOC(=O)[C@H](Cc1c[nH]c2ccccc12)NS(=O)(=O)c1ccc(Cl)cc1,-2,0,29*,-2,-13,6
Cc1cccc(C(=O)Nc2ccccc2SCC(=O)Nc2ccc(C)c(Cl)c2)c1,-8,0,15*,-4,8,1
COc1cc(C(=S)N2CCN(c3ccccc3Cl)CC2)cc(O)c1O,85*,-1,-25,-1,5,-7
O=C(Nc1csc([N+](=O)[O-])c1)Nc1c(Cl)cccc1Cl,-12,0,-1,1,18,-3
CC(=O)Nc1cccc(-c2cc(NC(C)=O)c3ncc(-c4ccc(C(C)=O)cc4)n3c2)c1,19,-2,.,-11,.,0
COc1cc(/C=C/C(=O)OCC(=O)NCc2ccco2)ccc1OC(F)F,9,0,14*,3,-18,4
COc1cccc(/C=N/NC(=O)c2ccc([N+](=O)[O-])cc2Cl)c1O,48,-2,-1,3,5,21
O=C(Nc1ccc(O)cc1)c1cc2ccccc2c(=O)s1,3,3,24*,0,6,5
O=C(NC(=S)Nc1c(Cl)cc(Cl)cc1Cl)c1ccccc1,-10,-2,.,2,.,22
Cc1ccc(Nc2nnc(SCC(=O)Nc3cccc(S(=O)(=O)N4CCCCC4)c3)s2)cc1,-13,-2,18*,3,1,30
Cc1cc(Br)cn2c(Cc3ccsc3)c(-c3ccc(F)cc3)nc12,2,0,.,0,.,4
COc1ccc(C2Nc3ccccc3C(=O)N2c2ccccc2)cc1CSc1ccccn1 (stereo not drawn),29,-1,18*,4,8,24
COc1ccc(C(=O)N/N=C/c2ccc(SC)cc2)cc1,-3,1,10*,2,15,-3
CCOC(=O)c1c(-c2ccc(OC)cc2)oc2cc(Br)c(O)cc12,-2,-1,13*,0,9,6
O=C(NC1CCN(Cc2ccccc2)CC1)c1ccc(S(=O)(=O)NCc2ccco2)cc1,-4,0,0,1,12,0
O=C(CCc1nc2ccccc2c(=O)[nH]1)N1CCN(S(=O)(=O)c2ccccc2Br)CC1,71*,0,1,-9,-7,-3
Cc1cc2cc(CN(CC3CCCO3)C(=S)NCc3ccco3)c(=O)[nH]c2cc1C (stereo not drawn),-7,0,13*,-8,-5,2
COc1cc(C=NO)nc(-c2ccccn2)c1,56*,-2,0,2,-9,-7
CC(OC(=O)CN(C)S(=O)(=O)c1ccc(Cl)cc1)C(=O)Nc1ccc(N2CCOCC2)cc1 (stereo not drawn),7,2,-1,3,2,-2
COc1ccc(CCN2C(=O)COc3ccccc3C2C(=O)Nc2ccc3c(c2)OCCO3)cc1OC (stereo not drawn),.,0,.,0,.,-8
O=C(CN1C(=O)C2CCCCC2C1=O)Nc1nc(-c2ccccn2)cs1 (stereo not drawn),9,4,-8,1,5,-5
O=C(CC(=O)c1ccccc1O)c1cccc(F)c1,11,0,23*,4,20,6
SMILES,Cardio protect,iPSC survival up,GRIN3A LBD mod,SENP1 inh,Arr AP2 block,FAS TE block
Cn1c(Cc2ccccc2)nc(=O)c2ccccc21,0,1,.,3,.,2
O=C(Nc1ccc(-c2cn3ccccc3n2)cc1)c1ccc(Cl)cc1,-9,-4,14*,4,-2,-3
O=S(=O)(Nc1nc2ccccc2nc1N1CCc2ccccc2C1)c1ccc(Cl)cc1,-12,-1,10,-11,4,20
COc1cccc(S(=O)(=O)N(C)C[C@@H]2OCc3cnnn3CCCC(=O)N([C@@H](C)CO)C[C@@H]2C)c1,-6,1,.,2,.,-4
CC(C)Cn1c(SCC(=O)N2CCc3ccccc3C2)nc2cc(Cl)ccc2c1=O,-23,1,14*,1,4,12
CCOC(=O)c1c(NC2OC(=O)c3c2ccc(OC)c3OC)sc(C(=O)OC(C)(C)C)c1C (stereo not drawn),-9,-1,18*,0,-7,14
CCOC(=O)[C@H]1[C@H]2COc3ccc(Br)cc3[C@@H]2N2C(=O)c3cc(F)c(F)cc3NC(=O)[C@@]12C,32,4,-18,0,7,41
O=c1cc(-c2ccc(O)c(O)c2)oc2cc(O[C@@H]3O[C@H](CO)[C@@H](O)[C@H](O)[C@H]3O)cc(O)c12,9,1,2,34*,-5,-6
O=C(CNc1cccc2ccccc12)N/N=C/c1cccc(Oc2ccccc2)c1,-18,-1,17*,-32,8,17
CC(C)c1ccc(NC(=O)C2(C)Cc3c(-c4ccc(C(N)=O)cc4)ccnc3O2)cc1 (stereo not drawn),-4,-4,.,1,.,14
ON=C1c2ccccc2-c2ccc(O)cc21,-8,-1,-15,5,-3,-13
CC(C)CC1NC(=O)N(CC(=O)Nc2cccc(Br)c2)C1=O (stereo not drawn),0,0,3,1,25,4
Cc1cc(F)cc(-c2cc(C(=O)NCC3CCCCC3)[nH]n2)c1,-7,0,.,0,.,-1
CS(=O)(=O)c1cccc(C(=O)Nc2cccc(-c3nc4ccccc4[nH]3)c2)c1,42,1,9,1,-3,-3
O=C(N/N=C\c1c(O)ccc2ccccc12)c1ccc(O)cc1,48,0,41*,-26,39,21
O=C(N/N=C/c1cn(-c2ccccc2)nc1-c1ccc(F)cc1)c1ccc2c(c1)OCO2,29,-1,0,1,-6,28
CC(=O)Oc1ccc(-c2ccc(C(=O)OCC(=O)c3c(N)n(C)c(=O)n(C)c3=O)cc2)cc1,-11,-3,-1,-1,2,26
Cc1ccc(NS(=O)(=O)c2ccc(Cl)c(N=Nc3c(O)[nH]c(=O)[nH]c3=O)c2)cc1Cl,-4,-2,11*,-4,-5,10
COCCNC(=O)C1CCCN(Cc2ccccc2-c2ccccc2)CC1 (stereo not drawn),-4,0,.,3,.,-8
COc1ccccc1C1Nc2cccc3cccc(c23)N1,-2,-2,-2,-2,39,7
